# Data from paper PMC9292889 (Clinical Pharmacology in Drug Development, 2020).
# Entries after “also recorded” stand apart in the source; their conditions may differ. Marks after values point to notes of the source that are not given here.
# What was measured:
# [1] = cited from earlier work
# P‐glycoprotein = details: in vitro; cited from earlier work
# [2] = tested on: organic anion transporter 3; details: in vitro; cited from earlier work
# [3] = tested on: breast cancer resistance protein; details: in vitro; cited from earlier work
# [4] = Clinical laboratory tests; type: in vivo, human; details: for maximum mean decrease in ANC: day 10, 8 hours after dosing; for maximum mean decrease from baseline in ANC: day 1, 8 hours after dosing
# Method in brief: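 Randomized, subject- and investigator-blinded study in healthy Chinese adults (screening ANC ≥2000 cells/μL). Oral dose of 2, 4 or 10 mg test compound or placebo, given after an overnight fast of at least 10 h with 200 mL water, meals 3 h later. Single dose on day 1, then once daily on days 4–10. Clinical laboratory tests were run throughout, and ANC/ALC change was taken from baseline.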
# [5] = Single-dose plasma pharmacokinetics; type: in vivo, human; details: for Ratio of dose‐normalized geometric means AUC0‐∞ (90%CI) / Ratio of dose‐normalized geometric means Cmax (90%CI) / half-life: day 1; for half-life / Cmax / Tmax: human, plasma; for half-life: oral, across the 2‐ to 10‐mg dose range; for Cmax / Tmax: po; for Tmax: day 1, median (range); for CL/F: day 1, arithmetic mean (SD)
# Method in brief: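 Fasted healthy Chinese adults took a single oral dose of test compound (2, 4 or 10 mg) with 200 mL water on day 1. Plasma was sampled at 0.5–48 h by LC-MS/MS (K2EDTA plasma, liquid-liquid extraction, validated 0.200–200.00 ng/mL). Noncompartmental Cmax, tmax, AUC0‑∞ and CL/F were derived. A power model gave ratios of dose-normalized geometric means against 2 mg, with 90% CI.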
# [6] = tested on: multidrug and toxin extrusion protein 2‐K; details: in vitro; cited from earlier work
# [7] = patients weighing <40 kg; cited from earlier work
# cytochrome P450 3A4 = details: oxidative metabolism mediated by cytochrome P450 3A4; cited from earlier work
# Safety and tolerability = type: in vivo, human; details: for Number of subjects (%) with ≥1 AE, all causalities: single and multiple doses
# Method in brief: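 Fasted healthy Chinese adults received oral test compound (2, 4, 10 mg) or placebo, single dose on day 1 then once daily on days 4–10, blinded and randomized. TEAEs were defined as onset or worsening after dosing and coded by MedDRA term. They were tabulated by treatment, relationship to drug, day of onset and severity. Single 12-lead ECGs, supine/standing blood pressure and pulse rate, and laboratory tests were also recorded.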
# [8] = Multiple-dose plasma pharmacokinetics; type: in vivo, human; details: for CL/F / RA (accumulation ratio): day 10, arithmetic mean (SD), N = 8; for Ratio of dose‐normalized geometric means AUCτ,ss (90%CI) / Ratio of dose‐normalized geometric means Cmax,ss (90%CI): multiple dose, day 10
# Method in brief: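 Oral test compound (2, 4, 10 mg) was given once daily on days 4–10 after an overnight fast of at least 10 h. Plasma was sampled predose on days 4–10 to judge steady state, and at 0.5–48 h after the day-10 dose. LC-MS/MS after liquid-liquid extraction from K2EDTA plasma, validated 0.200–200.00 ng/mL. Noncompartmental AUCτ,ss, Cmax,ss, tmax, t½, CL/F and accumulation ratio were derived.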
smiles,measurement,setting,value
CCS(=O)(=O)N1CC(CC#N)(n2cc(-c3ncnc4[nH]ccc34)cn2)C1 [Baricitinib],excreted in the urine in an unchanged form,[1],~75%
same,mean renal clearance,[1],~12 L/h^2
same,oral‐dose clearance,[1],17 L/h
same,mean terminal‐phase t1/2,"[1]; healthy White subjects, noncompartmental PK method",approximately 8 hours
same,geometric mean terminal‐phase disposition half‐life (t1/2),[1]; healthy White volunteers,about 8 hours
same,transporter substrate,P‐glycoprotein,substrate
same,transporter substrate,[2],substrate
same,transporter substrate,[3],substrate
same,time for ANC and ALC values to return to baseline postdose,[4]; days 1 and 10,≤ 24 h
same,maximum mean decrease in ANC,[4]; multiple dose 2 mg,0.096 GI/L
same,maximum mean decrease in ANC,[4]; multiple dose 4 mg,0.706 GI/L
same,maximum mean decrease in ANC,[4]; multiple dose 10 mg,1.443 GI/L
same,time of increase in ALC after dosing,[4]; single and multiple doses,16 h
same,time of maximum decrease in ANC after dosing,[4]; single and multiple doses,8 h
same,maximum mean decrease from baseline in ANC,[4]; single dose 2 mg,0.616 GI/L
same,maximum mean decrease from baseline in ANC,[4]; single dose 4 mg,0.808 GI/L
same,maximum mean decrease from baseline in ANC,[4]; single dose 10 mg,1.706 GI/L
same,Ratio of dose‐normalized geometric means AUC0‐∞ (90%CI),"[5]; 4 mg vs 2 mg, single dose",1.05 (1.00‐1.11)
same,Ratio of dose‐normalized geometric means Cmax (90%CI),"[5]; 4 mg vs 2 mg, single dose",1.09 (0.97‐1.22)
same,Ratio of dose‐normalized geometric means AUC0‐∞ (90%CI),"[5]; 10 mg vs 2 mg, single dose",1.13 (1.01‐1.26)
same,Ratio of dose‐normalized geometric means Cmax (90%CI),"[5]; 10 mg vs 2 mg, single dose",1.22 (0.94‐1.58)
same,half-life,"[5]; mean t1/2, single dose",5.9 to 7.4 h
same,half-life,"[5]; t1/2, individual values, single dose",4.5 to 11.8 h
same,Cmax,[5]; 2 mg,24.6 ng/mL
same,Tmax,"[5]; 2 mg, single oral 2 mg, N = 8",1 h
same,Cmax,[5]; 4 mg,51.3 ng/mL
same,Tmax,"[5]; 4 mg, single oral 4 mg, N = 9",1 h
same,Cmax,[5]; 10 mg,152 ng/mL
same,Tmax,"[5]; 10 mg, single oral 10 mg, N = 8",0.75 h
same,CL/F,"[5]; single oral 2 mg, N = 8",14.5 (1.76) L/h
same,CL/F,"[5]; single oral 4 mg, N = 8",15.0 (2.48) ^a L/h
same,CL/F,"[5]; single oral 10 mg, N = 8",12.9 (1.24) L/h
same,transporter substrate,[6],substrate
same,t1/2 compared with adult populations,[7],substantially shorter
same,dose identified as undergoing biotransformation,cytochrome P450 3A4,< 10%
same,"ALT increased, drug related (number of TEAEs [number of subjects with TEAEs])",Safety and tolerability; 2 mg (N = 8),0
same,"ANC decreased, drug related (number of TEAEs [number of subjects with TEAEs])",Safety and tolerability; 2 mg (N = 8),0
same,"AST increased, drug related (number of TEAEs [number of subjects with TEAEs])",Safety and tolerability; 2 mg (N = 8),0
same,"Bilirubin increased, drug related (number of TEAEs [number of subjects with TEAEs])",Safety and tolerability; 2 mg (N = 8),0
same,"ECG abnormal, drug related (number of TEAEs [number of subjects with TEAEs])",Safety and tolerability; 2 mg (N = 8),0
same,"Hypotension, drug related (number of TEAEs [number of subjects with TEAEs])",Safety and tolerability; 2 mg (N = 8),0
same,"Orthostatic hypotension, drug related (number of TEAEs [number of subjects with TEAEs])",Safety and tolerability; 2 mg (N = 8),0
same,Overall drug related TEAEs (number of TEAEs [number of subjects with TEAEs]),Safety and tolerability; 2 mg (N = 8),0 (0)
same,"Total number of TEAEs (all severities were “mild”), n, all causalities",Safety and tolerability; 2 mg (N = 8),2
same,"Number of subjects (%) with ≥1 AE, all causalities",Safety and tolerability; 2 mg (N = 8),1 (12.5)
same,"ALT increased, drug related (number of TEAEs [number of subjects with TEAEs])",Safety and tolerability; 4 mg (N = 9),1 (1)
same,"ANC decreased, drug related (number of TEAEs [number of subjects with TEAEs])",Safety and tolerability; 4 mg (N = 9),1 (1)
same,"AST increased, drug related (number of TEAEs [number of subjects with TEAEs])",Safety and tolerability; 4 mg (N = 9),1 (1)
same,"Bilirubin increased, drug related (number of TEAEs [number of subjects with TEAEs])",Safety and tolerability; 4 mg (N = 9),0
same,"ECG abnormal, drug related (number of TEAEs [number of subjects with TEAEs])",Safety and tolerability; 4 mg (N = 9),0
same,"Hypotension, drug related (number of TEAEs [number of subjects with TEAEs])",Safety and tolerability; 4 mg (N = 9),0
same,"Orthostatic hypotension, drug related (number of TEAEs [number of subjects with TEAEs])",Safety and tolerability; 4 mg (N = 9),0
same,Overall drug related TEAEs (number of TEAEs [number of subjects with TEAEs]),Safety and tolerability; 4 mg (N = 9),3 (2)
same,"Total number of TEAEs (all severities were “mild”), n, all causalities",Safety and tolerability; 4 mg (N = 9),3
same,"Number of subjects (%) with ≥1 AE, all causalities",Safety and tolerability; 4 mg (N = 9),2 (22.2)
same,"ALT increased, drug related (number of TEAEs [number of subjects with TEAEs])",Safety and tolerability; 10 mg (N = 8),2 (2)
same,"ANC decreased, drug related (number of TEAEs [number of subjects with TEAEs])",Safety and tolerability; 10 mg (N = 8),0
same,"AST increased, drug related (number of TEAEs [number of subjects with TEAEs])",Safety and tolerability; 10 mg (N = 8),1 (1)
same,"Bilirubin increased, drug related (number of TEAEs [number of subjects with TEAEs])",Safety and tolerability; 10 mg (N = 8),1 (1)
same,"ECG abnormal, drug related (number of TEAEs [number of subjects with TEAEs])",Safety and tolerability; 10 mg (N = 8),0
same,"Hypotension, drug related (number of TEAEs [number of subjects with TEAEs])",Safety and tolerability; 10 mg (N = 8),0
same,"Orthostatic hypotension, drug related (number of TEAEs [number of subjects with TEAEs])",Safety and tolerability; 10 mg (N = 8),1 (1)
same,Overall drug related TEAEs (number of TEAEs [number of subjects with TEAEs]),Safety and tolerability; 10 mg (N = 8),5 (4)
same,"Total number of TEAEs (all severities were “mild”), n, all causalities",Safety and tolerability; 10 mg (N = 8),6
same,"Number of subjects (%) with ≥1 AE, all causalities",Safety and tolerability; 10 mg (N = 8),4 (50.0)
same,Severity of TEAEs,Safety and tolerability; all TEAEs reported during the study,mild
same,Serious adverse events (SAEs),Safety and tolerability; during the study,no SAEs reported
same,12‐lead ECG changes,Safety and tolerability; following administration of baricitinib 2 to 10 mg,no clinically significant dose‐dependent ECG changes
same,Tolerability,Safety and tolerability; single and multiple oral once‐daily doses up to 10 mg,generally well tolerated
same,CL/F,[8]; 2 mg once daily,13.9 (1.66) L/h
same,RA (accumulation ratio),[8]; 2 mg once daily,1.11 (0.11)
same,CL/F,[8]; 4 mg once daily,15.3 (2.64) L/h
same,RA (accumulation ratio),[8]; 4 mg once daily,1.06 (0.20)
same,"Ratio of dose‐normalized geometric means AUCτ,ss (90%CI)",[8]; 4 mg vs 2 mg,1.03 (0.97‐1.09)
same,"Ratio of dose‐normalized geometric means Cmax,ss (90%CI)",[8]; 4 mg vs 2 mg,0.99 (0.91‐1.08)
same,CL/F,[8]; 10 mg once daily,13.1 (1.95) L/h
same,RA (accumulation ratio),[8]; 10 mg once daily,1.05 (0.07)
same,"Ratio of dose‐normalized geometric means AUCτ,ss (90%CI)",[8]; 10 mg vs 2 mg,1.07 (0.94‐1.23)
same,"Ratio of dose‐normalized geometric means Cmax,ss (90%CI)",[8]; 10 mg vs 2 mg,0.99 (0.81‐1.20)
same,AUC,"[8]; human, plasma, oral, 2 mg",146 ng·h/mL
same,Cmax,"[8]; human, plasma, oral, 2 mg",28.6 ng/mL
same,Tmax,"[8]; human, plasma, oral, 2 mg",0.5 h
same,half-life,"[8]; human, plasma, oral, 2 mg",5.68 h
same,AUC,"[8]; human, plasma, oral, 4 mg",268 ng·h/mL
same,Cmax,"[8]; human, plasma, oral, 4 mg",49.6 ng/mL
same,half-life,"[8]; human, plasma, oral, 4 mg",7.55 h
same,AUC,"[8]; human, plasma, oral, 10 mg",778 ng·h/mL
same,Cmax,"[8]; human, plasma, oral, 10 mg",138 ng/mL
same,half-life,"[8]; human, plasma, oral, 10 mg",7.39 h
same,Attainment of steady‐state plasma concentrations,"[8]; once‐daily dosing days 4 through 10, predose samples",after the second day of once‐daily dosing; also recorded: after the second once‐daily dose
